Data from ChEMBL document CHEMBL4229410, “Facile construction of fused benzimidazole-isoquinolinones that induce cell-cycle arrest and apoptosis in colorectal cancer cells” (Bioorg Med Chem, 2018).
The source made the active and inactive calls. The rule behind the calls is not given here.

Assays:
[1] = target: T1, Fibroblast growth factor receptor 2 (Homo sapiens, UniProt P21802); assay: Inhibition of partial length human FGFR2 (D457 to E769 residues) expressed in bacterial expression system assessed as residual activity at 5 uM by KINOMEscan assay relative to control
[2] = target: T2, Macrophage colony-stimulating factor 1 receptor (Homo sapiens, UniProt P07333); assay: Binding affinity to human CSF1R (I564 to S939 residues) expressed in bacterial expression system by KINOMEscan assay
T2 sequence (P07333 whole entry, the tested form may be a part): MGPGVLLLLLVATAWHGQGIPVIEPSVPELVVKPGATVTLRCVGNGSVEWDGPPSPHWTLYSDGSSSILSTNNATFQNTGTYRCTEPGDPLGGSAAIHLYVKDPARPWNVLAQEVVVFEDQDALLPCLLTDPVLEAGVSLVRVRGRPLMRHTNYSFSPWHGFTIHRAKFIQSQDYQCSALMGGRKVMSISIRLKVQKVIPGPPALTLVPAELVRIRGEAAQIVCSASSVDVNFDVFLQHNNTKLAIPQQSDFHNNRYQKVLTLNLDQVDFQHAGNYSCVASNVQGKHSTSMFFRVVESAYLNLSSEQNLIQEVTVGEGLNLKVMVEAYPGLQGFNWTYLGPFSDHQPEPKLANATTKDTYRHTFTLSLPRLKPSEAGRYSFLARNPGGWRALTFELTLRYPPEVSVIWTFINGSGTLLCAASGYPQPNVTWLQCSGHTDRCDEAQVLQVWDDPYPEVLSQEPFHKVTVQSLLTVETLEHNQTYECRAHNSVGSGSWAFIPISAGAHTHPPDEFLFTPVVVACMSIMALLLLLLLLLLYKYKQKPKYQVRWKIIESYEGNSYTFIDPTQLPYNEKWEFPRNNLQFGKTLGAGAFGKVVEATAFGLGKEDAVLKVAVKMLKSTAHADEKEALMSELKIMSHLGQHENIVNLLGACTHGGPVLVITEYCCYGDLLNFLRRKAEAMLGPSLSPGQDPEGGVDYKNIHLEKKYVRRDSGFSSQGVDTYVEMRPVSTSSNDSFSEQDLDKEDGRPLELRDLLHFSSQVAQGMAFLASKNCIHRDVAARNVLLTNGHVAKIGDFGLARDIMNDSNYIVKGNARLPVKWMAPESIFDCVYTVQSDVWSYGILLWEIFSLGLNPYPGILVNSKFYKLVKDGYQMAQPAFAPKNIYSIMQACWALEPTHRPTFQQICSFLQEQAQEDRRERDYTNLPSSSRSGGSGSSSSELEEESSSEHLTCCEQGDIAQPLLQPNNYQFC

HT-29 [3] = assay: Induction of apoptosis in human HT-29 cells assessed as live cells at 75 uM after 48 hrs by Annexin-V-FITC/propidium iodide staining based flow cytometry (reference value: 93.2%); assay type: functional
[4] = target: Fibroblast growth factor receptor 3 (Homo sapiens, UniProt P22607); assay: Inhibition of partial length human FGFR3 (R442 to S771 residues) expressed in bacterial expression system assessed as residual activity at 5 uM by KINOMEscan assay relative to control
[5] = target: T1, Fibroblast growth factor receptor 2; assay: Binding affinity to partial length human FGFR2 (D457 to E769 residues) expressed in bacterial expression system by KINOMEscan assay
[6] = target: Tyrosine-protein kinase ABL1 (Homo sapiens, UniProt P00519); assay: Binding affinity to human phosphorylated ABL1 (S229 to K512 residues) expressed in mammalian expression system by KINOMEscan assay
[7] = tested on: Tyrosine-protein kinase ABL1 (Homo sapiens), P00519 [T315I]; assay: Inhibition of human phosphorylated ABL1 T315I mutant (S229 to K512 residues) expressed in mammalian expression system assessed as residual activity at 5 uM by KINOMEscan assay relative to control
[8] = target: Proto-oncogene tyrosine-protein kinase receptor Ret (Homo sapiens, UniProt P07949); assay: Binding affinity to human RET (E713 to D1014 residues) expressed in bacterial expression system by KINOMEscan assay
HT-29 [9] = assay: Induction of apoptosis in human HT-29 cells assessed as late apoptotic cells at 50 uM after 48 hrs by Annexin-V-FITC/propidium iodide staining based flow cytometry (reference value: 4.1%); assay type: functional
[10] = target: T2, Macrophage colony-stimulating factor 1 receptor; assay: Inhibition of human CSF1R (I564 to S939 residues) expressed in bacterial expression system assessed as residual activity at 5 uM by KINOMEscan assay relative to control
SW-620 [11] = assay: Induction of apoptosis in human SW620 cells assessed as increase in PARP activation after 48 hrs by Western blot analysis; assay type: functional, cell-based
[12] = target: T3, Serine/threonine-protein kinase PLK1 (Homo sapiens, UniProt P53350); assay: Inhibition of human PLK1 (A33 to F325 residues) expressed in mammalian expression system assessed as residual activity at 5 uM by KINOMEscan assay relative to control
T3 sequence (P53350 whole entry, the tested form may be a part): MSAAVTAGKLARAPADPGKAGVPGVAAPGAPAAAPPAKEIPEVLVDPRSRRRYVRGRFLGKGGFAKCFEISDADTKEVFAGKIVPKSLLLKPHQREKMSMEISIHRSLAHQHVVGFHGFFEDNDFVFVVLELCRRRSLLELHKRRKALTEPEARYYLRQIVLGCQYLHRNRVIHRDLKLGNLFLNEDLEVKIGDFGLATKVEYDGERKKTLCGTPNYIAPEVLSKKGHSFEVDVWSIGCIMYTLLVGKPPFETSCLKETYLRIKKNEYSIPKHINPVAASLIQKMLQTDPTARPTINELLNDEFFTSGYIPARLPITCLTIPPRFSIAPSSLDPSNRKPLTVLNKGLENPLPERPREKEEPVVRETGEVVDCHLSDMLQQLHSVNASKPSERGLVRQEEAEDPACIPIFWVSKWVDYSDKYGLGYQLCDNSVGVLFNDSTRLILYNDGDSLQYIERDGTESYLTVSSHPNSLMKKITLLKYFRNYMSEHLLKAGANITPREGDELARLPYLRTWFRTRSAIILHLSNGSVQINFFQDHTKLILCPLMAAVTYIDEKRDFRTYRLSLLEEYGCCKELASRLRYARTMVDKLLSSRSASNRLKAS

[13] = target: T3, Serine/threonine-protein kinase PLK1; assay: Binding affinity to human PLK1 (A33 to F325 residues) expressed in mammalian expression system by KINOMEscan assay
[14] = target: ALK tyrosine kinase receptor (Homo sapiens, UniProt Q9UM73); assay: Binding affinity to human ALK (I1088 to E1409 residues) expressed in mammalian expression system by KINOMEscan assay
SW-620 [15] = assay: Down regulation of cyclin-B1 expression in human SW620 cells after 48 hrs by Western blot analysis; assay type: functional, cell-based
Procedure, shortened: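 HT29 or SW620 cells were treated at 0, 25, 50 and 75 μM for 48 h and lysed in RIPA with protease and phosphatase inhibitors. Protein was quantified by BCA. 50 μg lysate was run on 8–15% SDS-PAGE and transferred to PVDF. Blocking was 5% BSA/TBST for 2 h; primary antibodies were applied overnight at 4 °C, then HRP secondary 1 h at room temperature.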

HT-29 [16] = assay: Induction of apoptosis in human HT-29 cells assessed as live cells at 25 uM after 48 hrs by Annexin-V-FITC/propidium iodide staining based flow cytometry (reference value: 93.2%); assay type: functional
[17] = target: MAP kinase-interacting serine/threonine-protein kinase 1 (Homo sapiens, UniProt Q9BUB5); assay: Binding affinity to full length human MKNK1 (M1 to L424 residues) expressed in mammalian expression system by KINOMEscan assay
[18] = target: Protein kinase C epsilon type (Homo sapiens, UniProt Q02156); assay: Binding affinity to human PRKCE (A378 to P737 residues) expressed in mammalian expression system by KINOMEscan assay
Sequence of Protein kinase C epsilon type (Q02156 whole entry, the tested form may be a part): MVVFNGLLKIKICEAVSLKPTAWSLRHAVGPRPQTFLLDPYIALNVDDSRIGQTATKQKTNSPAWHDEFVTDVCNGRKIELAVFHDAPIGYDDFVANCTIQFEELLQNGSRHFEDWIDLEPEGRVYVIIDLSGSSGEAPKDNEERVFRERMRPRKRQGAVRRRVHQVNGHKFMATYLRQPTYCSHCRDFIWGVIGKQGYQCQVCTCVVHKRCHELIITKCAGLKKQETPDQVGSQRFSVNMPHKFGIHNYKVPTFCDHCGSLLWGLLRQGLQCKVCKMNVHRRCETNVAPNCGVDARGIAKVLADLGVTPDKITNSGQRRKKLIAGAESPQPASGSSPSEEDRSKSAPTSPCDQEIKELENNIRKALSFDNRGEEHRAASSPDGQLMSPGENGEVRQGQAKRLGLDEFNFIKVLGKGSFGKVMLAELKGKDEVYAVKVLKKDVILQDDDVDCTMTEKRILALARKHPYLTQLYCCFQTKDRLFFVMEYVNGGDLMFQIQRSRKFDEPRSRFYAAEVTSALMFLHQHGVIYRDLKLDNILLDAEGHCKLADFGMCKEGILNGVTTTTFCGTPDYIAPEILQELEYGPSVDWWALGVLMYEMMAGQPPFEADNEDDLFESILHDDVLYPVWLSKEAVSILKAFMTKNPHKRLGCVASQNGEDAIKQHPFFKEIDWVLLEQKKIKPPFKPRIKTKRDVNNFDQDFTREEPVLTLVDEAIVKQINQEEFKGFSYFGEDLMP

[19] = target: Inhibitor of nuclear factor kappa-B kinase subunit alpha (Homo sapiens) (UniProt O15111); assay: Inhibition of full length human IKKalpha (M1 to E745 residues) expressed in mammalian expression system assessed as residual activity at 5 uM by KINOMEscan assay relative to control
[20] = target: Mitogen-activated protein kinase 10 (Homo sapiens, UniProt P53779); assay: Inhibition of human JNK3 (V28 to Q422 residues) expressed in mammalian expression system assessed as residual activity at 5 uM by KINOMEscan assay relative to control
[21] = target: Dual specificity tyrosine-phosphorylation-regulated kinase 1B (Homo sapiens, UniProt Q9Y463); assay: Inhibition of full length human DYRK1B (M1 to S629 residues) expressed in bacterial expression system assessed as residual activity at 5 uM by KINOMEscan assay relative to control
Sequence of Dual specificity tyrosine-phosphorylation-regulated kinase 1B (Q9Y463 whole entry, looked up, the tested form may be a part): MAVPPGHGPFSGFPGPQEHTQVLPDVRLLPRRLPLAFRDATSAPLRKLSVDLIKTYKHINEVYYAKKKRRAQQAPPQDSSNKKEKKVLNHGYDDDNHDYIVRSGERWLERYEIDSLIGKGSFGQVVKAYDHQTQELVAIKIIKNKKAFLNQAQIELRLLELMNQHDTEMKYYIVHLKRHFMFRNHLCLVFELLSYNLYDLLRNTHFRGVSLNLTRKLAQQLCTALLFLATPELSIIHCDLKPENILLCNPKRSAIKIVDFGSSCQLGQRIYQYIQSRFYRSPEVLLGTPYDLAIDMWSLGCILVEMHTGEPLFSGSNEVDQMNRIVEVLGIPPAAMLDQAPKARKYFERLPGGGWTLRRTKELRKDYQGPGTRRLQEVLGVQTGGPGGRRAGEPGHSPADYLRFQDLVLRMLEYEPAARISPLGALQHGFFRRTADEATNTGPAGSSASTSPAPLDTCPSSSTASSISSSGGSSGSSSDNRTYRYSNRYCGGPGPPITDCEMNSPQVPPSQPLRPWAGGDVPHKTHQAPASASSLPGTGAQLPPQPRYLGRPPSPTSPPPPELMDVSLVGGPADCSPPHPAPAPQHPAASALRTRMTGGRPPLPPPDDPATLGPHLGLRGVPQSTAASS

[22] = target: Dual specificity mitogen-activated protein kinase kinase 2 (Homo sapiens, UniProt P36507); assay: Inhibition of full length human MEK2 (M1 to V400 residues) expressed in mammalian expression system assessed as residual activity at 5 uM by KINOMEscan assay relative to control
[23] = tested on: Mast/stem cell growth factor receptor Kit (Homo sapiens), P10721 [D816V]; assay: Inhibition of human KIT (I571 to D952 residues) D816V mutant expressed in bacterial expression system assessed as residual activity at 5 uM by KINOMEscan assay relative to control
[24] = target: Mitogen-activated protein kinase kinase kinase 9 (Homo sapiens, UniProt P80192); assay: Binding affinity to human MLK1 (V88 to W426 residues) expressed in bacterial expression system by KINOMEscan assay
Sequence of Mitogen-activated protein kinase kinase kinase 9 (P80192 whole entry, the tested form may be a part): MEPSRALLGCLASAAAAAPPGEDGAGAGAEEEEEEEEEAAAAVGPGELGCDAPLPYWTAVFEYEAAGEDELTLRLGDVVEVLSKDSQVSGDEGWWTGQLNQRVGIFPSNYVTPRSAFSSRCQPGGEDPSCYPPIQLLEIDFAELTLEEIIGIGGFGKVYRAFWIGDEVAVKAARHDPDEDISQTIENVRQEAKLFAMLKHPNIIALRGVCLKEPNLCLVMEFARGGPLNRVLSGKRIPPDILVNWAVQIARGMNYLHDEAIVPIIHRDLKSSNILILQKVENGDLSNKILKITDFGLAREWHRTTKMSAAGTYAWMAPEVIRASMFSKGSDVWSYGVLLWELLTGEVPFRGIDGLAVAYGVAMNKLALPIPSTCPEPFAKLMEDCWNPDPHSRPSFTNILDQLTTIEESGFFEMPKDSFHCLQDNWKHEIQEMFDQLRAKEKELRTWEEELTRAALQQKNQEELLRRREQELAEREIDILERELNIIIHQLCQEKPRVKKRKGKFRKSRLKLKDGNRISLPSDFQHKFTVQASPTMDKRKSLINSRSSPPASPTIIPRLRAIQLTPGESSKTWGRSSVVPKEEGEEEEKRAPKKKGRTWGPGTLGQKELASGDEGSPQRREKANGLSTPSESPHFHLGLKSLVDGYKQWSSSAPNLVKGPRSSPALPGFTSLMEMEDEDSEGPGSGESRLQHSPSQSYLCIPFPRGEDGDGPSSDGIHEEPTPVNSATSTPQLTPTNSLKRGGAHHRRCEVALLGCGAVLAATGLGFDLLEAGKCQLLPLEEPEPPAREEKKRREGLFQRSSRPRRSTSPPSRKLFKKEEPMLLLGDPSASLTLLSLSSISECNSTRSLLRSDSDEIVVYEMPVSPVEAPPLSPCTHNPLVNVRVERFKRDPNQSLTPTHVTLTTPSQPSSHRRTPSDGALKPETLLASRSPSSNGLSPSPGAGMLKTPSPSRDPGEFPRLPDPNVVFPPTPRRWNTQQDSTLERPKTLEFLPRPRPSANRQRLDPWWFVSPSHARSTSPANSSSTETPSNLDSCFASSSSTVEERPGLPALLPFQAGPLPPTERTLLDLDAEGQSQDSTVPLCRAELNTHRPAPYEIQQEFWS

[25] = target: Cyclin-dependent kinase 19 (Homo sapiens, UniProt Q9BWU1); assay: Binding affinity to human CDK11 (M1 to N360 residues) expressed in bacterial expression system by KINOMEscan assay
Sequence of Cyclin-dependent kinase 19 (Q9BWU1 whole entry, the tested form may be a part): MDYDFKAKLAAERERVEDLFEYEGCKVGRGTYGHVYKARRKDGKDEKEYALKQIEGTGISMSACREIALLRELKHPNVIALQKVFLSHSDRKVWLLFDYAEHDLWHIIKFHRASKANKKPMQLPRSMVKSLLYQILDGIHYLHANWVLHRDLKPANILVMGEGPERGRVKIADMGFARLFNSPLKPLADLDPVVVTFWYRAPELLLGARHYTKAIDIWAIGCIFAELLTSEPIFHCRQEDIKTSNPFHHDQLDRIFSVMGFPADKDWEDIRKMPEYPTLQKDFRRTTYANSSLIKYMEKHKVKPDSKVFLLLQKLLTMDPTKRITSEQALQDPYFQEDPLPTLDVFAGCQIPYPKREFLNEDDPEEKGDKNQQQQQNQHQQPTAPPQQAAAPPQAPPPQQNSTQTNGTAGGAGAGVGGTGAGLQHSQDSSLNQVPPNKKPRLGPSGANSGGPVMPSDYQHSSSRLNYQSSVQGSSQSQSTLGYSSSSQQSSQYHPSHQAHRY

HT-29 [26] = assay: Inhibition of PI3K in human HT-29 cells assessed as reduction in AKT phosphorylation at S473 residue up to 75 uM after 48 hrs by Western blot analysis; assay type: cell-based
HT-29 [27] = assay: Induction of apoptosis in human HT-29 cells assessed as early apoptotic cells at 50 uM after 48 hrs by Annexin-V-FITC/propidium iodide staining based flow cytometry (reference value: 1%); assay type: functional
HT-29 [28] = assay: Upregulation of p53 expression in human HT-29 cells after 48 hrs by Western blot analysis; assay type: functional, cell-based
[29] = target: Serine/threonine-protein kinase 32C (Homo sapiens, UniProt Q86UX6); assay: Inhibition of human YANK3 (M68 to G486 residues) expressed in bacterial expression system assessed as residual activity at 5 uM by KINOMEscan assay relative to control
Sequence of Serine/threonine-protein kinase 32C (Q86UX6 whole entry, the tested form may be a part): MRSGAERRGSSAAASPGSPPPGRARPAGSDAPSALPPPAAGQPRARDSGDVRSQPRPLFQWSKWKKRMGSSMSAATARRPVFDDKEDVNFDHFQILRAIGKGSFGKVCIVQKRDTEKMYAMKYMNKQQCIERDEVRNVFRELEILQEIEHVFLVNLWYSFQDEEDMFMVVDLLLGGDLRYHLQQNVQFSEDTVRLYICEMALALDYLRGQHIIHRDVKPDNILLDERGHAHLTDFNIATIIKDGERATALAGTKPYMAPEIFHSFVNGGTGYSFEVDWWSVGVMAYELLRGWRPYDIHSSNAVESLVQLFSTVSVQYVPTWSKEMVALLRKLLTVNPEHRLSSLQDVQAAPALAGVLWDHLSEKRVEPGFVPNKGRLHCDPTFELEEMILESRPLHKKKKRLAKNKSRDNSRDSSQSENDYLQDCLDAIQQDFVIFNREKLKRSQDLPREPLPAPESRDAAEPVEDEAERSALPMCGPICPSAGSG

CC(C)CN(C(=O)c1cccnc1)c1c2ccccc2c(=O)n2c1[nH]c1ccccc12
Activity [1]: 76% | Kd [2]: ≥ 5 µM | Activity (HT-29 [3]): 49.8% | Activity [4]: 80% | Kd [5]: ≥ 5 µM | Kd [6]: ≥ 5 µM | Activity [7]: 90% | Kd [8]: ≥ 5 µM | Activity (HT-29 [9]): 13.7% | Activity [10]: 100% | Activity (SW-620 [11]): Dose-dependent effect | Activity [12]: 100% | Kd [13]: ≥ 5 µM | Kd [14]: ≥ 5 µM | Activity (SW-620 [15]): Dose-dependent effect | Activity (HT-29 [16]): 88.4% | Kd [17]: ≥ 5 µM | Kd [18]: ≥ 5 µM | Activity [19]: 100% | Activity [20]: 95% | Activity [21]: 95% | Activity [22]: 82% | Activity [23]: 100% | Kd [24]: ≥ 5 µM | Kd [25]: ≥ 5 µM | inhibition (HT-29 [26]): Active | Activity (HT-29 [27]): 1.7% | Activity (HT-29 [28]): Dose-dependent effect | Activity [29]: 99%
